The record followed here is ChEMBL document CHEMBL5131377, “Structure-Activity Relationship Studies of Trisubstituted Isoxazoles as Selective Allosteric Ligands for the Retinoic-Acid-Receptor-Related Orphan Receptor γt” (J Med Chem, 2021).

The nature of series [1]: Kinetic aqueous solubility of compound in HEPES buffer at pH 7.4 at 500 uM measured after 90 mins by spectrophotometry analysis. The format is physicochemical. The gist of the method:
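Compound-saturated HEPES buffer (pH 7.4, from DMSO stocks, 500 μM) shaken 90 min at room temperature, filtered, then diluted with an equal volume of acetonitrile.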

The nature of series [2]: Permeability of the compound at 500 uM after 20 hrs by PAMPA. The class given is ADME. An outline of the steps:
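Artificial membrane permeation with 500 μM compound in the donor compartment; after 20 h, receiver wells read by spectrophotometry and % flux derived by normalizing to flux across a blank filter.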

Series [3] is described as follows: Microsomal stability in human liver microsomes assessed as intrinsic clearance at 1 uM measured up to 50 mins in presence of NADPH by LC-MS/MS analysis. The format is ADME, Microsome. An outline of the steps:
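Oxidative stability in NADPH-supplemented human liver microsomes; compound at 1 μM, depletion followed by LC–MS/MS for up to 50 min at 37 °C. Intrinsic clearance calculated from half-life, assay volume and microsomal protein amount (μL/min/mg).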

The nature of series [4]: Stability in human plasma assessed as parent compound remaining at 5 uM measured after 1 hr by LC-MS/MS analysis relative to control. As to conditions: read-out: Stability. The format is ADME, cell-free. An outline of the steps:
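Compound at 5 μM incubated 1 h at 37 °C in 50% human plasma in PBS; % remaining determined by LC–MS.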

SMILES strings stand for the structures.

In the case of `O=C(O)c1ccc(-c2nn(C(=O)c3c(Cl)cccc3C(F)(F)F)c3ccccc23)cc1`, in series [1], the Kinetic_solubility came out at 423 µM. In addition, in series [2], the permeability is 29.7%. Also, the CLH in series [3] was 0.4 µL/min/mg. In addition, in series [4], the remaining at 1 h, 5 µM is 95.5%.

As to `O=C(O)c1ccc(NCc2c(-c3c(Cl)cccc3C(F)(F)F)noc2-c2cc[nH]c2)cc1`, in series [1], the Kinetic_solubility came to 460 µM. Further, the permeability in series [2] is recorded as 36.1%. Besides, in series [3], the CLH amounted to 31.2 µL/min/mg. The remaining at 1 h, 5 µM in series [4] is 79.1%.

Turning to `O=C(O)c1ccc(OCc2c(-c3c(Cl)cccc3C(F)(F)F)noc2-c2cc[nH]c2)cc1F`, the Kinetic_solubility in series [1] was 445 µM. Moreover, the permeability in series [2] came out at 37.3%. Further, the CLH in series [3] turned out to be 77 µL/min/mg. Further, in series [4], the remaining at 1 h, 5 µM stood at 97.1%.

`O=C(O)c1ccc(OCc2c(-c3c(Cl)cccc3C(F)(F)F)noc2-c2ccc[nH]2)cc1` yielded a Kinetic_solubility in series [1] of 421 µM. Further, the permeability in series [2] was found to be 50.5%. The CLH in series [3] came out at 68 µL/min/mg. Moreover, the remaining at 1 h, 5 µM in series [4] was 89.5%.

`O=C(O)c1ccc(OCc2c(-c3c(Cl)cccc3C(F)(F)F)noc2-c2cn[nH]c2)cc1` came in with a Kinetic_solubility in series [1] of 476 µM. The molecule further yielded a permeability in series [2] of 23%. Besides, the CLH in series [3] turned out to be 8.8 µL/min/mg. Moreover, the remaining at 1 h, 5 µM in series [4] was 100%.

Turning to `O=C(O)c1ccc(OCc2c(-c3c(Cl)cccc3C(F)(F)F)noc2-c2cc[nH]c2)cc1`, the Kinetic_solubility in series [1] was determined as 436 µM. The same molecule returned a permeability in series [2] of 40.9%. For the same molecule, the CLH in series [3] is 57.8 µL/min/mg. In addition, the remaining at 1 h, 5 µM in series [4] was determined as 74.2%.

Molecule `O=C(O)c1ccc(/C=C/c2c(-c3c(Cl)cccc3C(F)(F)F)noc2-c2cc[nH]c2)cc1` displayed a Kinetic_solubility in series [1] of 392 µM. In series [2], this molecule came in with a permeability of 40.3%. For the same molecule, the CLH in series [3] turned out to be 69 µL/min/mg. In series [4], the remaining at 1 h, 5 µM stood at 59.5%.
